Assay results reported in ChEMBL document CHEMBL2010734, “A thiopyranchromenone and other chromone derivatives from an Endolichenic fungus, Preussia africana” (J Nat Prod, 2012).
Calls of active or inactive are those of the source. The rule behind the calls is not given here.

Columns and labels:
Format in all cases: functional, cell-based
[1] = system: HCT-116; assay: Cytotoxicity against human HCT116 cells at 20 ug/ml after 48 hrs by MTS assay
Method in brief: (§1)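 Cells seeded at (2−5) × 10^3 per well depending on growth rate, attached overnight, then medium replaced with medium containing test compound (serial dilutions from 100 mM DMSO stock) or 0.1% DMSO vehicle; cisplatin as positive control. Incubated 48 h at 37 °C, humidified 5% CO2. MTS added, 90 min at 37 °C in the dark, proliferation read. Triplicate.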

[2] = system: HeLa; assay: Cytotoxicity against human HeLa cells at 20 ug/ml after 48 hrs by MTS assay; method in brief: as §1
[3] = system: A549; assay: Cytotoxicity against human A549 cells at 20 ug/ml after 48 hrs by MTS assay; method in brief: as §1
[4] = system: MCF7; assay: Cytotoxicity against human MCF7 cells at 20 ug/ml after 48 hrs by MTS assay; method in brief: as §1
[5] = system: MCF7; assay: Cytotoxicity against human MCF7 cells after 48 hrs by MTS assay; conditions: MCF7, 48 h; method in brief: as §1
[6] = system: HCT-116; assay: Cytotoxicity against human HCT116 cells after 48 hrs by MTS assay; conditions: HCT-116, 48 h
Method in brief: (§2)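 MTS assay in triplicate. Cells seeded at (2−5) × 10³ per well, with the number set by growth rate, and allowed to attach overnight. Medium then replaced with medium containing 0.1% DMSO or serial dilutions of compounds made from 100 mM DMSO stocks. Cisplatin served as positive control. Incubation 48 h at 37 °C in humidified 5% CO2. MTS added, then 90 min at 37 °C in the dark. IC50 derived.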

[7] = system: A549; assay: Cytotoxicity against human A549 cells after 48 hrs by MTS assay; conditions: A549, 48 h; method in brief: as §2
[8] = system: HeLa; assay: Cytotoxicity against human HeLa cells after 48 hrs by MTS assay; method in brief: as §2

Row | Compound | Activity [1] | Activity [2] | Activity [3] | Activity [4] | IC50 [5] [µM] | IC50 [6] [µM] | IC50 [7] [µM] | IC50 [8] [µM]
1 | COC(=O)[C@H]1c2c(oc3cccc(O)c3c2=O)C[C@](C)(O)[C@H]1O | inactive | inactive | inactive | inactive | – | – | – | –
2 | COC(=O)[C@]1(O)[C@H](O)[C@H](C)[C@H]2Oc3cccc(O)c3C(=O)[C@H]21 | inactive | inactive | inactive | inactive | – | – | – | –
3 | COC1=CC(=O)c2c(O)cc(OC)c3c2[C@]1(O)COC3=O [PREUSSOCHROMONE C] | – | – | – | – | 41.2 | 15.1 | 5.75 | 30
4 | COC(=O)[C@]1(O)C(=O)[C@H](C)[C@H]2Oc3cccc(O)c3C(=O)[C@@H]21 | inactive | inactive | inactive | inactive | – | – | – | –
5 | COC(=O)[C@]1(O)[C@@H](O)[C@H](C)[C@H]2Oc3cccc(O)c3C(=O)[C@@H]21 | inactive | inactive | inactive | inactive | – | – | – | –
6 | COC(=O)[C@@]1(O)c2c(oc3cccc(O)c3c2=O)S[C@@H](C)[C@H]1O [PREUSSOCHROMONE A] | – | – | – | – | – | 25.9 | 8.34 | 25.5
